Screening data as filed in PubChem.
CHRM5 agonist: agonists of human muscarinic M5 receptor (CHRM5); P08912; CHO-K1 hM5 cells, Fluo-8 calcium fluorescence; 0% DMSO wells, 100% maximal acetylcholine response; activation, % at 3 µM; actives 0.19% (n = 360,000);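 active means activation above the run's mean over test compounds plus 3 SD, cut at about 23% in these data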;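 further: signal is peak over basal fluorescence ratio across the kinetic read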
CHRM5 PAM: CHRM5 positive allosteric modulation; activation, % at 3 µM; CHO-K1 hM5, Fluo-8 calcium, ACh EC20 PAM; 0% = ACh EC20, 100% = ACh EC100; P08912; AID 624038; actives 0.3% (n = 360,000);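 active means activation above the run cutoff, the mean activation of all test compounds plus 3 SD, cut at about 18% in these data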
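System: CHO-K1 cell line with stable human muscarinic M5 receptor expression | Also added: EC20 acetylcholine as agonist stimulus | Compound: One concentration, 3 µM final (nominal) | Timing: Fluo-8 loading 80 min at 37 °C plus 30 min room temperature | Measured by: Fluo-8 calcium dye fluorescence, kinetic read | Read-out basis: % activation, ACh-normalized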
CHRM1 antagonist: antagonists of human M1 muscarinic receptor; CHO-K1 hM1, Fluo-8 calcium fluorescence, ACh EC80 antagonist; inhibition, % at 3 µM; actives 1.3% (n = 360,000); AID 588852;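 active means percent inhibition above its own plate's cutoff, namely the mean of that plate's compound wells plus 3 SD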;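 further: peak over basal fluorescence ratio during 140 s after agonist addition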
Target sequence (P11229 whole entry, looked up): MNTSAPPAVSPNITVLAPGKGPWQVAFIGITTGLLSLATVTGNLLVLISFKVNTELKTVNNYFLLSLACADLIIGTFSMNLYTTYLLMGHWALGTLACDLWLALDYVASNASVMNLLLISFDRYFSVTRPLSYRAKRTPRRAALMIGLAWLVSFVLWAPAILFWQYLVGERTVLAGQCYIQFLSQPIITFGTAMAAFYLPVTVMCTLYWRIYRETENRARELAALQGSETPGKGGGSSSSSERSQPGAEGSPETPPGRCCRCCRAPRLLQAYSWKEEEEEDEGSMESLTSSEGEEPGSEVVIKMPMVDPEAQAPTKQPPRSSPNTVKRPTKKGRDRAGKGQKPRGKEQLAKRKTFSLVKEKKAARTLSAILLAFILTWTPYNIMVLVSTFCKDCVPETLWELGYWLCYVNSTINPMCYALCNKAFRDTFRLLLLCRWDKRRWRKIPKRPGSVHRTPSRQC
M1 ag: agonists of human M1 muscarinic receptor | P11229 | CHO-K1 hM1, Fluo-8 calcium fluorescence, agonist mode; 0% DMSO, 100% acetylcholine EC100 | actives 0.33% (n = 360,000) | activation, % at 3 µM | AID 588814;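 active means activation above the run's mean compound activation plus 3 SD, cut at about 16% in these data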;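 further: peak over basal fluorescence ratio within a 140 s kinetic read after compound addition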
M5 antag: blocks acetylcholine activation of human M5 receptor | inhibition, % at 3 µM | AID 624040 | CHO-hM5 cells, Fluo-8 calcium fluorescence, ACh EC80 | actives 0.59% (n = 360,000);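 active means inhibition above a per-plate cutoff, the mean of that plate's test compounds plus 3 SD, cut at about 27% in these data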
M1 PAM: human CHRM1 positive allosteric modulation | activation, % at 3 µM | AID 588819 | actives 0.088% (n = 360,000) | P11229 | CHO-K1 hM1, Fluo-8 calcium fluorescence, ACh EC20; 0% = ACh EC20, 100% = maximal ACh; in the data active means activation above about 19%, passing the limit was not always enough
Numbers stand for hits; – = inactive; ! = not confirmed by another sample. Rows were chosen to be rich in hits. Some 2.1% of all compounds tested hit in one or more screens of this group.

SMILES	CHRM5 agonist	CHRM5 PAM	CHRM1 antagonist	M1 ag	M5 antag	M1 PAM
O=S(=O)(Nc1nc(SCc2ccc(Cl)cc2)n[nH]1)c1ccc(F)cc1	–	22	–	–	–	–
O=C(NN1C(=O)NC2(CCCCC2)C1=O)c1cc2cc(Cl)ccc2o1	–	–	–	–	–	–
Cn1c(SCc2ccccc2C#N)nnc1-c1ccncc1	–	–	–	–	–	–
O=C(C1CCCN(S(=O)(=O)c2cccs2)C1)N1CCc2ccccc2C1 (configuration not stated)	–	–	–	–	–	–
Cc1occc1C(=O)Nc1c(Cl)cccc1Cl	–	–	–	–	–	–
Cc1ccc(S(=O)(=O)Nc2c(C)[nH]c(=O)[nH]c2=O)cc1C	–	–	–	–	–	–
CC(=O)N1CCN(c2ccc(NC(=O)c3ccc(C)c([N+](=O)[O-])c3)cc2)CC1	–	18	–	–	–	–
CCN1CCN(CCNC(=O)c2ccc3nc(-c4cccc(C)c4)c(-c4cccc(C)c4)nc3c2)CC1	–	–	83	–	–	–
CN1C(=O)CC(N2CCN(CCN=CC3=C(O)CC(C)(C)CC3=O)CC2)C1=O (configuration not stated)	–	–	–	–	–	–
c1ccc(-c2cnn3c(-c4ccccc4)c(-c4ccccc4)nc3n2)cc1	–	–	41	52	–	–
CC(C)Cn1c(N)c(C(=O)COC(=O)COc2cccc(C(F)(F)F)c2)c(=O)n(C)c1=O	–	–	32	–	–	–
O=S(=O)(Nc1ccc(-c2csc(-c3ccccc3)n2)cc1)c1ccc(F)cc1	–	–	–	–	–	–
C[C@@H]1C2CC(C/C2=N\NC(=O)c2ccncc2)C1(C)C (some centres not stated)	–	39	–	–	–	–
CCN(CC)S(=O)(=O)c1ccc(N2Cc3ccccc3C2=N)cc1	–	–	30	–	–	–
Nc1ccc2cc3[nH]c4cc(N)ccc4c3nc2c1	101	–	57	36	68	–
O=C(COC(=O)CNC(=O)C1CCCCC1)Nc1cc(C(F)(F)F)ccc1Cl	–	–	–	–	–	–
COc1ccc(C(=O)C2CCCN(Cc3cccc4c3OCO4)C2)cc1OC (configuration not stated)	–	–	29	–	–	–
Cc1cc(C)cc(C(=O)N2CCCCCC2)c1	–	–	–	–	–	–
CCc1nc2ccc(C(=O)N3CCN(C)CC3)cn2c1N(C)CCC(C)C	–	–	–	–	–	–
Cc1cc(NC(=O)CSc2nccn2-c2ccc(F)cc2)no1	–	–	–	–	–	–
COc1ccc(CN2CCN(C(=O)CC(C)C)CC2)c2ccccc12	–	42	–	–	–	–
CC1CCCN(CCCNC(=O)c2ccc(CS(=O)(=O)c3c(Cl)cccc3Cl)o2)C1 (configuration not stated)	–	–	57.1	–	–	–
COc1ccc(C(CNC(=O)CCNS(=O)(=O)c2ccc(Br)cc2)N2CCCC2)cc1 (configuration not stated)	–	–	–	–	–	–
CC(=O)Nc1ccccc1C(=O)C(=O)Nc1cccc(F)c1	–	–	–	–	–	–
Cc1c(C(=O)NCc2ccc3c(c2)OCO3)oc2ccc(S(=O)(=O)N3CCCCC3)cc12	–	–	27.5	–	–	–
SMILES	CHRM5 agonist	CHRM5 PAM	CHRM1 antagonist	M1 ag	M5 antag	M1 PAM
O=C(NN1C(=O)NC2(CCCCC2)C1=O)c1ccc(-c2ccc(Cl)cc2)o1	–	–	29	–	–	–
O=C(O)c1cc([N+](=O)[O-])ccc1NCCCc1ccccc1	35	–	–	18	–	–
COc1ccc(-n2nc(C(=O)NCC(=O)Nc3cc(OC)c(OC)c(OC)c3)c3ccccc3c2=O)cc1	–	–	27	–	–	–
CCCCNC(=O)CNC(=O)c1nn(-c2ccc(OC)c(Cl)c2)c(=O)c2ccccc12	–	–	–	–	–	–
COc1ccc(CNC(=O)C(c2ccc(C)o2)N(Cc2cccs2)C(=O)Cc2cccs2)cc1 (configuration not stated)	–	–	40.3	–	–	–
COC(=O)c1cc(C(=O)c2cccc(Cl)c2Cl)cn1C	–	–	–	–	–	–
CN(C)c1ccc2c(c1[N+](=O)[O-])Cc1ccccc1-2	–	–	–	–	–	–
c1ccc(-c2noc(C3CCC3)n2)nc1	–	18.4	–	–	–	–
Cc1c(C(=O)OC(C)C(=O)N(C)Cc2ccccc2)oc2ccccc12 (configuration not stated)	–	–	–	–	–	–
CCN(CC)CCNC(=O)c1ccc(NC(=O)c2cn(-c3ccccc3)nc2-c2cccs2)cc1	–	–	61.2	–	–	–
CC(C)(C)CC(C)(C)NC(=O)Nc1cccc([N+](=O)[O-])c1	–	–	32	–	–	–
Cn1c(SCc2ccccc2)nc2ccsc2c1=O	–	–	–	–	30	–
Cc1cc(/C=N/n2cnnc2)c(C)n1-c1ccc(OCc2ccc(F)cc2)cc1	–	–	45.7	–	–	–
Cc1cccc(C)c1OCc1nnc(SCC(=O)Nc2nccs2)o1	–	–	24.9	–	–	–
COc1ccc(NC2=NCC(Cc3ccc(Br)cc3)S2)cc1 (configuration not stated)	–	–	79	–	–	–
c1ccc(CN2CCCC3(CCCN(Cc4nc(CC5CC5)no4)C3)C2)cc1 (configuration not stated)	–	–	–	–	–	–
CCC(Sc1nncn1C)C(=O)Nc1nnc(-c2ccccc2Cl)s1 (configuration not stated)	–	–	–	–	–	–
CC1=CC(C)(C)N(C(=O)CSc2nncn2C)c2ccccc21	–	–	–	–	–	–
Cc1nnsc1C(=O)NC1CCCc2c1cnn2-c1ccc(C(C)(C)C)cc1 (configuration not stated)	–	–	–	–	28	–
C/C(=N\NC(=O)CSc1nc2ccccc2s1)c1ccco1	–	21	–	–	–	–
O=C(CSc1nc2ccccc2s1)N/N=C/c1ccco1	–	–	–	–	–	–
COc1cccc(-c2cnc3c(NC=O)cc(-c4ccc(OC)cc4OC)cn23)c1	–	–	–	–	–	–
Cc1c(C(=O)NCc2ccc(Cl)c(Cl)c2)sc(=O)n1Cc1ccc(S(=O)(=O)N(C)C)cc1	–	–	–	–	–	–
CCOc1ccc(S(=O)(=O)N2CCC(C(=O)NCc3ccccc3CN3CCCC3)CC2)cc1	–	–	–	–	–	–
COc1ccc(CN(C)C(=O)C(Cc2ccccc2)NC(=O)c2ccccc2)c(OC)c1OC (configuration not stated)	–	–	–	–	–	–
CC(C)CCN1CCN(Cc2nc3ccccc3s2)CC1CCO (configuration not stated)	–	–	–	–	–	–
